Reference: ChEMBL document CHEMBL1127326, “Antitumor agents. 148. Synthesis and biological evaluation of novel 4 beta-amino derivatives of etoposide with better pharmacological profiles” (1994)
Values joined by “and” are separate entries in the source; they are usually repeats but may differ in a detail not shown here. Equal entries are not always repeated.

Tests used:
Tumor Cell line [1] = assay: Drug molar concentration required to inhibit 50% of human tumor cell growth; assay type: functional
Outline: (§1)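 NCI panel of 54 human tumor lines from eight cancer types, mostly seeded at 20 000 cells/well. Cells were preincubated 24 h without drug, then exposed to five 10-fold dilutions for 48 h, fixed and stained with sulforhodamine B, and read spectrophotometrically. Versus control, GI50 (50% growth inhibition), TGI (0% growth) and LC50 (−50% growth) were calculated; mean graph midpoints average all lines.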

KB [2] = assay: Cytotoxicity against KB cells after a 3 day incubation; assay type: functional, Homo sapiens; details: read-out: ID50 (the source's name)
Outline: (§2)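 KB cells (parental ATCC line and resistant variants) exposed to drug at five concentrations […] for 3 days. ID50 is the concentration giving 50% reduction in cell number, derived from the degree of inhibition at the five concentrations.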

Tumor Cell line [3] = assay: Drug concentration required to inhibit total cell growth; assay type: functional, Homo sapiens; details: read-out: Log TGI (converted); outline: as §1
KM12 = assay: (§3) In vitro anti tumor activity against human colon tumor cell lines was determined; assay type: functional
Outline: (§4)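 NCI in vitro screen of 54 human tumour lines from eight cancer types. Cells seeded mostly at 20 000/well, preincubated 24 h without drug, then exposed to five 10-fold dilutions for 48 h. Cells fixed in situ, stained with sulforhodamine B, bound dye solubilised and read spectrophotometrically. GI50, TGI (0% growth) and LC50 (-50% growth) were taken from dose-response curves relative to control. Mean-graph midpoints averaged across all lines.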

KM-20L2 = assay: as §3; assay type: functional; outline: as §4
HCT-15 = assay: as §3; assay type: functional; outline: as §4
HCT-116 = assay: as §3; assay type: functional; outline: as §4
SW-620 = assay: as §3; assay type: functional; outline: as §4
HT-29 = assay: as §3; assay type: functional; outline: as §4
COLO 205 = assay: as §3; assay type: functional; outline: as §4
HCC 2998 = assay: as §3; assay type: functional; outline: as §4
DLD-1 = assay: as §3; assay type: functional; outline: as §4
A549 = assay: (§5) In vitro anti tumor activity against human non-small cell lung cancer cell lines was determined; assay type: functional; outline: as §4
NCI-H522 = assay: as §5; assay type: functional; outline: as §4
NCI-H322M = assay: as §5; assay type: functional; outline: as §4
HOP-92 = assay: as §5; assay type: functional; outline: as §4
NCI-H226 = assay: as §5; assay type: functional; outline: as §4
LXFL 529 = assay: as §5; assay type: functional; outline: as §4
EKVX = assay: as §5; assay type: functional; outline: as §4
NCI-H460 = assay: as §5; assay type: functional; outline: as §4
HOP-62 = assay: as §5; assay type: functional; outline: as §4
[4] = tested on: Panel (56 tumour cell lines); assay: In vitro anti tumor activity against human tumor cell lines was determined; assay type: functional; outline: as §4
KB [5] = assay: 50% reduction in the number of KB 7D (topoisomerase II, aMDR) resistant variant; assay type: functional, Homo sapiens; details: Homo sapiens, KB; read-out: ID50 (the source's name); outline: as §2
UACC-257 = assay: (§6) In vitro anti tumor activity against human melanoma cell lines was determined; assay type: functional; outline: as §4
SK-MEL-5 = assay: as §6; assay type: functional; outline: as §4
LOX IMVI = assay: as §6; assay type: functional; outline: as §4
M14 = assay: as §6; assay type: functional; outline: as §4
Malme-3M = assay: as §6; assay type: functional; outline: as §4
SK-MEL-28 = assay: as §6; assay type: functional; outline: as §4
UACC-62 = assay: as §6; assay type: functional; outline: as §4
SK-MEL-2 = assay: as §6; assay type: functional; outline: as §4
M19-MEL = assay: as §6; assay type: functional; outline: as §4
KB [6] = assay: 50% reduction in the number of KB ATCC cells; assay type: functional; details: Homo sapiens, read-out: ID50 (the source's name); outline: as §2
DMS-273 = assay: (§7) In vitro anti tumor activity against human tumor small cell lung cancer cell lines was determined; assay type: functional; outline: as §4
DMS-114 = assay: as §7; assay type: functional; outline: as §4
SK-OV-3 = assay: (§8) In vitro anti tumor activity against human tumor Ovarian cancer cell lines was determined; assay type: functional; outline: as §4
OVCAR-3 = assay: as §8; assay type: functional; outline: as §4
OVCAR-8 = assay: as §8; assay type: functional; outline: as §4
OVCAR-4 = assay: as §8; assay type: functional; outline: as §4
IGROV-1 = assay: as §8; assay type: functional; outline: as §4
SN12C = assay: (§9) In vitro anti tumor activity against human tumor Renal cancer cell lines was determined; assay type: functional; outline: as §4
ACHN = assay: as §9; assay type: functional; outline: as §4
CAKI-1 = assay: as §9; assay type: functional; outline: as §4
RXF 393 = assay: as §9; assay type: functional; outline: as §4
786-0 = assay: as §9; assay type: functional; outline: as §4
UO-31 = assay: as §9; assay type: functional; outline: as §4
TK-10 = assay: as §9; assay type: functional; outline: as §4
KB [7] = assay: 50% reduction in the number of KB V20C resistant variant; assay type: functional, Homo sapiens; details: Homo sapiens, KB; read-out: ID50 (the source's name); outline: as §2
HL-60 = assay: (§10) In vitro anti tumor activity against human tumor leukemia cell lines was determined; assay type: functional; outline: as §4
CCRF-CEM = assay: as §10; assay type: functional; outline: as §4
SR = assay: as §10; assay type: functional; outline: as §4
RPMI-8226 = assay: as §10; assay type: functional; outline: as §4
K562 = assay: as §10; assay type: functional; outline: as §4
MOLT-4 = assay: as §10; assay type: functional; outline: as §4
SF-539 = assay: (§11) In vitro anti tumor activity against human CNS cancer cell lines was determined; assay type: functional; outline: as §4
SNB-78 = assay: as §11; assay type: functional; outline: as §4
SF-295 = assay: as §11; assay type: functional; outline: as §4
SNB-75 = assay: as §11; assay type: functional; outline: as §4
SF-268 = assay: as §11; assay type: functional; outline: as §4
XF498 = assay: as §11; assay type: functional; outline: as §4
SNB-19 = assay: as §11; assay type: functional; outline: as §4
U-251 = assay: as §11; assay type: functional; outline: as §4
NCI-H23 = assay: as §5; details: NCI-H23, read-out: Log GI50 (converted)
[8] = molecular target: DNA topoisomerase II (Homo sapiens) (UniProt P11388+Q02880); assay: 50% inhibition of human DNA topoisomerase II; assay type: protein assay
Nucleic Acid = assay: Percentage inhibition of cellular protein-DNA complex formation; assay type: functional; details: Homo sapiens
Tumor Cell line [9] = assay: Drug concentration required to cause 50% cell death; assay type: functional, Homo sapiens; details: Homo sapiens, Tumor Cell line
Outline: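 NCI in vitro panel of 54 human tumor cell lines from eight cancer types, mostly seeded at 20 000 cells/well and preincubated 24 h without drug. Five 10-fold dilutions were then added for a further 48 h. Cells were fixed in situ and stained with sulforhodamine B, and bound dye was read spectrophotometrically. LC50 (−50% growth versus control) was taken from five-point dose-response curves and reported as the log10 mean-graph midpoint across lines.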

With `COc1cc([C@@H]2c3cc4c(cc3[C@@H](NCCN3CCOCC3)[C@H]3COC(=O)[C@H]23)OCO4)cc(OC)c1O` the GI50 (Tumor Cell line [1]; Homo sapiens, Tumor Cell line) was 2450 nM, the IC50 (KB [2]; Homo sapiens, KB, 72 h) was 4000 nM and the TGI (Tumor Cell line [3]; Homo sapiens, Tumor Cell line) was 10000 nM.
`COc1cc([C@@H]2c3cc4c(cc3[C@@H](NC3CCN(Cc5ccccc5)CC3)[C@H]3COC(=O)[C@H]23)OCO4)cc(OC)c1O` gave a GI50 (KM12) of 204 nM, a GI50 (KM-20L2) of 204 nM and a GI50 (HCT-15) of 123 nM. For the same compound, the GI50 (HCT-116) was 151 nM, the GI50 (SW-620) was 75.9 nM and the GI50 (HT-29) was 138 nM. The GI50 (COLO 205) was 178 nM, the GI50 (HCC 2998) was 174 nM and the GI50 (DLD-1) was 427 nM. The GI50 (Tumor Cell line [1]; Homo sapiens, Tumor Cell line) was 87.1 nM, the IC50 (KB [2]; Homo sapiens, KB, 72 h) was 21 nM and the GI50 (A549) was 13.8 nM. The GI50 (NCI-H522) was 83.2 nM, the GI50 (NCI-H322M) was 1070 nM and the GI50 (HOP-92) was 25.7 nM. The GI50 (NCI-H226) was 11 nM, the GI50 (LXFL 529) was 437 nM and the GI50 (EKVX) was 776 nM. The GI50 (NCI-H460) was < 10 nM, the GI50 (HOP-62) was 26.9 nM and the GI50 [4] was 87.1 nM. It also gave an IC50 (KB [5]) of 97.5 nM, a GI50 (UACC-257) of 257 nM and a GI50 (SK-MEL-5) of 74.1 nM. For the same compound, the GI50 (LOX IMVI) was 34.7 nM, the GI50 (M14) was 47.9 nM and the GI50 (Malme-3M) was 112 nM. The GI50 (SK-MEL-28) was 324 nM, the GI50 (UACC-62) was 36.3 nM and the GI50 (SK-MEL-2) was 240 nM. For the same compound, the GI50 (M19-MEL) was 204 nM, the IC50 (KB [6]) was 24 nM and the GI50 (DMS-273) was 21.9 nM. The GI50 (DMS-114) was 64.6 nM, the TGI (Tumor Cell line [3]) was 525 nM and the GI50 (SK-OV-3) was 53.7 nM. For the same compound, the GI50 (OVCAR-3) was 302 nM, the GI50 (OVCAR-8) was 97.7 nM and the GI50 (OVCAR-4) was 1120 nM. It also gave a GI50 (IGROV-1) of 38.9 nM, a GI50 (SN12C) of 39.8 nM and a GI50 (ACHN) of 18.2 nM. It also gave a GI50 (CAKI-1) of 275 nM, a GI50 (RXF 393) of 398 nM and a GI50 (786-0) of 33.1 nM. For the same compound, the GI50 (UO-31) was 87.1 nM, the GI50 (TK-10) was 195 nM and the IC50 (KB [7]) was 21.5 nM. The GI50 (HL-60) was 13.8 nM, the GI50 (CCRF-CEM) was 22.4 nM and the GI50 (SR) was 10 nM. The GI50 (RPMI-8226) was 53.7 nM, the GI50 (K562) was 123 nM and the GI50 (MOLT-4) was < 10 nM. For the same compound, the GI50 (SF-539) was 53.7 nM, the GI50 (SNB-78) was 933 nM and the GI50 (SF-295) was 36.3 nM. For the same compound, the GI50 (SNB-75) was 219 nM, the GI50 (SF-268) was 129 nM and the GI50 (XF498) was 132 nM. It also gave a GI50 (SNB-19) of 93.3 nM, a GI50 (U-251) of 26.3 nM and a GI50 (NCI-H23) of 40.7 nM.
For `COc1cc([C@@H]2c3cc4c(cc3[C@@H](NCCCN(C)C)[C@H]3COC(=O)[C@H]23)OCO4)cc(OC)c1O`, the ID50 [8] was 25000 nM and the Complex formation (Nucleic Acid) was 179% and 186%.
For `CCOC(=O)N1CCC(N[C@@H]2c3cc4c(cc3[C@@H](c3cc(OC)c(O)c(OC)c3)[C@H]3C(=O)OC[C@@H]32)OCO4)CC1` [listing 1 of 2 here], the GI50 (Tumor Cell line [1]) was 1780 nM, the IC50 (KB [2]) was 1130 nM and the TGI (Tumor Cell line [3]) was 8130 nM.
Compound `CCOC(=O)N1CCC(N[C@@H]2c3cc4c(cc3[C@@H](c3cc(OC)c(O)c(OC)c3)[C@H]3C(=O)OC[C@@H]32)OCO4)CC1` [listing 2 of 2 here] has an ID50 [8] of 25000 nM.
`COc1cc([C@@H]2c3cc4c(cc3[C@@H](NCCN(C)C)[C@H]3COC(=O)[C@H]23)OCO4)cc(OC)c1O` showed a GI50 (Tumor Cell line [1]; Homo sapiens, Tumor Cell line) of 263 nM, a TGI (Tumor Cell line [3]; Homo sapiens, Tumor Cell line) of 2510 nM and an LC50 (Tumor Cell line [9]) of 21900 nM.
